Measured values published in ChEMBL document CHEMBL1143369, “Guanidine and 2-aminoimidazoline aromatic derivatives as alpha2-adrenoceptor ligands: searching for structure-activity relationships” (J Med Chem, 2009).
Calls of active or inactive are those of the source. No cut-off for these calls is given here.

Experiments:
[1] = molecular target: T1, Adrenergic receptor alpha-2 (Homo sapiens, UniProt P08913+P18825+P18089); assay: Agonist activity at alpha2 adrenoceptor in human cortical membrane after 2 hrs by [35S]GTPgammaS binding assay; format: functional, cell membranes
T1 sequence (P08913 whole entry): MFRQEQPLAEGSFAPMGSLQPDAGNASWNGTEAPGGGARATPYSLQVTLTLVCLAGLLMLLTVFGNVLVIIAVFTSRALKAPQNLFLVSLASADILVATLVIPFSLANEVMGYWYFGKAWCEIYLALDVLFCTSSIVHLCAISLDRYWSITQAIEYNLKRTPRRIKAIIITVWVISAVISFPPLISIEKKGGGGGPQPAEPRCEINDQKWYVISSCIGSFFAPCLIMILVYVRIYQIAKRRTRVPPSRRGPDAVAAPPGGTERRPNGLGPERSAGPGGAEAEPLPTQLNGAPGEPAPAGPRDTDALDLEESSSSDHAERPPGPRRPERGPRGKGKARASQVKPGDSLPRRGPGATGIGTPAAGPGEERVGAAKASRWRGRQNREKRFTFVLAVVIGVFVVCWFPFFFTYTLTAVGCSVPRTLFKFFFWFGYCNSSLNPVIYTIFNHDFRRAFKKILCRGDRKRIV
T1 sequence (P18825 whole entry): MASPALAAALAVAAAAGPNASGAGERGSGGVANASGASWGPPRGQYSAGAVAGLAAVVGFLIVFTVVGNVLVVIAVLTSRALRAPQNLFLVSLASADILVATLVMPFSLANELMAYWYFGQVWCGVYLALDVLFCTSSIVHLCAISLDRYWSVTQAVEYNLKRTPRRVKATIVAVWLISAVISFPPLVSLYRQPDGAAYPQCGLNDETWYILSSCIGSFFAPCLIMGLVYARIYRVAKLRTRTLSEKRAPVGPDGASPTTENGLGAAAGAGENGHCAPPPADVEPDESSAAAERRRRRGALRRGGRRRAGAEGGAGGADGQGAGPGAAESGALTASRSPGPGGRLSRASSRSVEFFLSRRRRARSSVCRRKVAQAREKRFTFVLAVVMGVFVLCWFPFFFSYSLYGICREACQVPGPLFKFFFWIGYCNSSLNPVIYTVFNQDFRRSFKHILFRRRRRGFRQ
T1 sequence (P18089 whole entry): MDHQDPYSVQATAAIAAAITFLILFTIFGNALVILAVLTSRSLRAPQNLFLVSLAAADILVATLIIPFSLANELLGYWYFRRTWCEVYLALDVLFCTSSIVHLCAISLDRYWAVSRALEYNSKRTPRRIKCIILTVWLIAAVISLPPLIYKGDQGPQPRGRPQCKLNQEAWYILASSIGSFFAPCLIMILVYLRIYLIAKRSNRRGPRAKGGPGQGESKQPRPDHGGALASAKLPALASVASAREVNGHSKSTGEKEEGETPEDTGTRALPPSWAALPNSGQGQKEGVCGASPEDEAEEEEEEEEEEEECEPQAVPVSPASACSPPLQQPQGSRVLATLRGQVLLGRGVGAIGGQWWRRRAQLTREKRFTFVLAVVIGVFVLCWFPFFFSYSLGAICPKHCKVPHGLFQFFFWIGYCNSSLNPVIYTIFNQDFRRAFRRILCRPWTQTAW

[2] = molecular target: T2, Adrenergic receptor alpha-2 (Homo sapiens) (UniProt P08913+P18825+P18089); assay: Intrinsic activity at alpha2 adrenoceptor in human cortical membrane at 0.0001 to 1000 uM after 2 hrs by [35S]GTPgammaS binding assay relative to UK-14304; format: functional, cell membranes
Procedure, shortened: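 Human postmortem PFC membranes (40 µg protein) incubated 2 h at 30 °C with 0.5 nM [35S]GTPγS in buffer of EGTA, MgCl2, 100 mM NaCl, GDP and Tris-HCl pH 7.4. Compound tested at 8 concentrations (10^-10 to 10^-3 M). Bound label collected by GF/C filtration.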

[3] = molecular target: T1, Adrenergic receptor alpha-2; assay: Displacement of [3H]RX821002 from alpha2 adrenoceptor in human prefrontal cortex neural membrane after 30 mins by liquid scintillation spectrometry; format: tissue-based
[4] = test system: Rattus norvegicus; assay: Antidepressant activity in Sprague-Dawley rat assessed as increase in extracellular noradrenaline level in prefrontal cortex at 1 to 100 uM administered locally by microdialysis measured after every 70 mins by HPLC; format: functional
Procedure, shortened: (§1)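 Male Sprague-Dawley rats (250-300 g), freely moving, with a PFC probe implanted under chloral hydrate 20-24 h earlier. Perfused with aCSF pH 7.4 at 1 µL/min. Drug dissolved in aCSF and reverse-dialysed for 70 min at each step of 1, 10 and 100 µM. Dialysate sampled every 35 min, NA measured by HPLC with amperometric detection at +650 mV. Values are % of mean of 3 basal samples, ANOVA versus aCSF controls.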

[5] = test system: Rattus norvegicus; assay: Antidepressant activity in Sprague-Dawley rat assessed as increase in extracellular noradrenaline level in prefrontal cortex at 1 uM administered locally by microdialysis measured after every 70 mins by HPLC; format: functional, organism-based; procedure, shortened: as §1
[6] = molecular target: T2, Adrenergic receptor alpha-2 (Homo sapiens); assay: Antagonist activity at alpha2 adrenoceptor in human prefrontal cortex neural membrane at 10 uM assessed as rightwards shift in UK-14304 EC50 by [35S]GTPgammaS binding assay; format: functional, tissue-based
Procedure, shortened: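 Human postmortem prefrontal cortex P2 membranes (40 µg protein) incubated 120 min at 30 °C with shaking in 0.5 nM [35S]GTPγS, 1 mM EGTA, 3 mM MgCl2, 100 mM NaCl, GDP, Tris-HCl pH 7.4. Nonspecific binding with 10 µM unlabeled GTPγS.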

[7] = test system: Rattus norvegicus; assay: Antidepressant activity in Sprague-Dawley rat assessed as increase in extracellular noradrenaline level in prefrontal cortex at 10 mg/kg, ip […] by HPLC; format: functional; conditions: route intraperitoneal
[8] = test system: Rattus norvegicus; assay: Antidepressant activity in Sprague-Dawley rat assessed as increase in extracellular noradrenaline level in prefrontal cortex at 100 uM administered locally by microdialysis measured after every 70 mins by HPLC; format: functional; procedure, shortened: as §1

Row | pKi [3] | Activity [6] | SMILES | EC50 [1] [µM] | Emax [2] [%] | Emax [4] [%] | Activity [5] | Activity [7] [%] | Emax [8] [%]
1 |  |  | CCC(CC)c1ccc(NC(=N)N)cc1 | 38.7 | 89 |  |  |  | 
2 | 7.12 |  | CCN(C)c1ccc(NC(=N)N)cc1 | 16.2 | 92 |  |  |  | 
3 | 9.04 |  | COC1(C2=NCCN2)COc2ccccc2O1 (centres undefined) |  |  | 290 | Active |  | 
4 | 6.58 | Active | CCNc1ccc(NC(=N)N)cc1 |  |  |  |  | 161 | 304
5 | 6.95 |  | CNc1ccc(NC(=N)N)cc1 | 82.3 | 87 |  |  |  | 

Row | SMILES | pKi [3] | Activity [6] | EC50 [1] [µM] | Emax [2] [%] | Emax [4] [%] | Activity [5] | Activity [7] [%] | Emax [8] [%]
6 | CNc1ccc(NC2=NCCN2)cc1 | 7.27 |  | 61.4 | 98 |  |  |  | 
7 | CCNc1ccc(NC2=NCCN2)cc1 | 6.75 |  | 59.3 | 95 |  |  |  | 
8 | CCN(C)c1ccc(NC2=NCCN2)cc1 | 7.38 |  | 1.9 | 103 |  |  |  | 
